The source of these data is ChEMBL document CHEMBL1148024, “Novel inhibitors of fatty acid amide hydrolase” (Bioorg Med Chem Lett, 2007).

Each structure is given as a SMILES string. Active and inactive are the calls of the source. No cut-off for these calls is given here.

Assay [1] concerns the target T1, Fatty-acid amide hydrolase 1 (Homo sapiens, UniProt O00519).
T1 sequence (O00519 whole entry): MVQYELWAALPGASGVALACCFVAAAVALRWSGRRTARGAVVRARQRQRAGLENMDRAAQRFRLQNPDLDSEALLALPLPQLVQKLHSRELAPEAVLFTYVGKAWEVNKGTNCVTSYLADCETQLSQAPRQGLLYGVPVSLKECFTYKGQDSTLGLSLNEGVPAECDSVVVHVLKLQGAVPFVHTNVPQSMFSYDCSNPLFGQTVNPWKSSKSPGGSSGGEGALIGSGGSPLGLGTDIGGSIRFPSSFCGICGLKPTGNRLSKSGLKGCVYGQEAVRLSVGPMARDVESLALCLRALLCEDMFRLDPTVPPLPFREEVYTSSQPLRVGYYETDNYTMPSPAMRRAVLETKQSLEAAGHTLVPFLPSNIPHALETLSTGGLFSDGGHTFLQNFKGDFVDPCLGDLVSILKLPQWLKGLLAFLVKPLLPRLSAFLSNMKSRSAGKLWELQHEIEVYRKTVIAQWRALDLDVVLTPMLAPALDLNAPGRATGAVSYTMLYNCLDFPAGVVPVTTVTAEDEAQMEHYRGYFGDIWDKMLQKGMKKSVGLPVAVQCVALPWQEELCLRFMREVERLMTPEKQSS
The assay is described as follows: Inhibition of human FAAH expressed in H4 cells. Format: cell-based. The method, boiled down:
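Enzyme source: crude membrane homogenates from H4 cells transfected with human FAAH. Activity measured by a modified Omeir et al. method. IC50 taken from a four-parameter logistic fit of dose–response curves.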

Assay [2] has as its system Rattus norvegicus. Nature of the assay: Antinociceptive effect in rat persistent pain model assessed as suppression of formalin-induced paw flinches at 20 mg/kg, iv relative to control. Format: functional, organism-based. Further details: dose 20 mg/kg.
The target of another assay is Cannabinoid receptor 1 (Homo sapiens, UniProt P21554). The assay is described as follows: Displacement of [3H]CP-55940 from CB1 receptor expressed in HEK cells. It counts as cell-based, HEK293. On the technique in general: Loss of bound radioactivity is the signal in a displacement assay; it reports binding, not function.
For another assay, the target named is Cannabinoid receptor 2 (Homo sapiens, UniProt P34972). Nature of the assay: Displacement of [3H]CP-55940 from CB2 receptor expressed in CHO cells. Format: cell-based.
Assay [3] concerns Rattus norvegicus. The assay is described as follows: Effect on neuropathic pain in rat chung model assessed as reversal of tactile allodynia at 20 mg/kg, iv. Format: functional, organism-based. Further details: dose 20 mg/kg.
In assay [4] the test system is Rattus norvegicus. Nature of the assay: Antinociceptive effect in rat persistent pain model assessed as suppression of formalin-induced paw flinches at 20 mg/kg, iv in presence of SR-141716A. It counts as functional, organism-based. Further details: dose 20 mg/kg. The method, boiled down: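 CB1 antagonist SR141716A was given ip at 3 or 10 mg/kg at -30 min. Test compound (20 mg/kg) followed iv via jugular catheter at -15 min, then subcutaneous paw formalin at 0 min. Paw-flinch frequency was scored in Phase I (acute) and Phase II (persistent). Groups were compared with vehicle by Dunnett's test.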

Assay [5] concerns the target T2, Cytosolic phospholipase A2 (Homo sapiens, UniProt P47712).
T2 sequence (P47712 whole entry): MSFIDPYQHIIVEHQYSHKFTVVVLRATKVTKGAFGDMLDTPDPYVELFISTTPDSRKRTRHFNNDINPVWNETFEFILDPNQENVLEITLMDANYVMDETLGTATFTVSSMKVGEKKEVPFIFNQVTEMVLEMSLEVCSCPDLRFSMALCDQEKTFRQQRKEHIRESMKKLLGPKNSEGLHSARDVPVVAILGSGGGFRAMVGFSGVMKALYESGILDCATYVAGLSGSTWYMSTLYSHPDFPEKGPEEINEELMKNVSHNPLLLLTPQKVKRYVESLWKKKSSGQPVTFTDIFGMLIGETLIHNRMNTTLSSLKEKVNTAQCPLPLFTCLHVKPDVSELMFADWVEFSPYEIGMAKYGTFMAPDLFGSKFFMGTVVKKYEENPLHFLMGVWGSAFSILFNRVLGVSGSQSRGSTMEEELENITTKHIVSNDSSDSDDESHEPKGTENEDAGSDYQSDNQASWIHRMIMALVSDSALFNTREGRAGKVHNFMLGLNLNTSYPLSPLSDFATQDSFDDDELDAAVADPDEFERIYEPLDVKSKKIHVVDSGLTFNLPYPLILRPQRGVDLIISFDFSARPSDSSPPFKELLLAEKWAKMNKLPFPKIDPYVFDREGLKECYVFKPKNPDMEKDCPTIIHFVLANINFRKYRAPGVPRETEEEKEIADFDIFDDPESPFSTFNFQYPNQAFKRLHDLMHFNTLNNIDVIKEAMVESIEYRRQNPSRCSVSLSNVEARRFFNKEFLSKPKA
Nature of the assay: Inhibition of cPLA2 activity.

The subject of assay [6] is Rattus norvegicus. The assay is described as follows: Antinociceptive effect in rat at 10 mg/kg, iv by thermal escape test. It counts as functional, organism-based. Further details: dose 10 mg/kg. The essentials: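 Rats were dosed iv with test compound at 0.1, 1 and 10 mg/kg, 15 min before exogenous anandamide (1 mg/kg, iv). Antinociception was read in the Hargreaves thermal escape test from 3 to 30 min after anandamide.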

Cannabinoid receptor 2, sequence (P34972 whole entry): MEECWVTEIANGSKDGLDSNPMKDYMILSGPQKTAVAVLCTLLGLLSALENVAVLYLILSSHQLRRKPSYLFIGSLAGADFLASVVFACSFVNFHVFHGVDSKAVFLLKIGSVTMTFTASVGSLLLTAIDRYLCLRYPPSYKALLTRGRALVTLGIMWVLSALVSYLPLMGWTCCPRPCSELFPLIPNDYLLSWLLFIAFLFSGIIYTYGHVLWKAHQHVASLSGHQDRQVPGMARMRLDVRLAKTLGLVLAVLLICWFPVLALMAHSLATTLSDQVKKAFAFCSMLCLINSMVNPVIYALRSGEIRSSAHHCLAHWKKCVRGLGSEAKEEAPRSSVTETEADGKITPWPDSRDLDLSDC
Cannabinoid receptor 1, sequence (P21554 whole entry): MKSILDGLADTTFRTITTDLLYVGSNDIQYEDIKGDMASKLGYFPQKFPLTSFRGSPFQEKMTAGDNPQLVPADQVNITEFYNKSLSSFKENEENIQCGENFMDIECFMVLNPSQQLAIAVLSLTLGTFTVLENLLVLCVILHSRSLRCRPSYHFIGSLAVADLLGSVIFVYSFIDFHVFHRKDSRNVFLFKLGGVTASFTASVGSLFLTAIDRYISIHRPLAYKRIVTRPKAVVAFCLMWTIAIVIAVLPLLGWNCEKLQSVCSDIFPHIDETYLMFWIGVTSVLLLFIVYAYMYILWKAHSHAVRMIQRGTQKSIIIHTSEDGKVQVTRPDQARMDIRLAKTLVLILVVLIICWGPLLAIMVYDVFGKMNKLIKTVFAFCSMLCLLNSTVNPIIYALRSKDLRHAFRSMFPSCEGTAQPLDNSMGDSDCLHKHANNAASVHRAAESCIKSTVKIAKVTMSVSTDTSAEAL

The molecule `Cc1nc(-c2ccccc2)c(-c2ccccc2)n1CCCCCCNC(=O)Oc1ccccc1F` returned an IC50 in assay [1] of 2 nM. The result in the assay on Rattus norvegicus [2] and in the assay on Rattus norvegicus [3] was Active. Moreover, the Ki at Cannabinoid receptor 1 is 23 µM; on Cannabinoid receptor 2, 28 µM; in assay [5] it was 15 µM. Also, the outcome in the assay on Rattus norvegicus [4] and with Rattus norvegicus [6] was inactive.
Take `CCCCC/C=C\C/C=C\C/C=C\C/C=C\CCCC(=O)NCCO`: the outcome in the assay on Rattus norvegicus [6] was inactive.
With `CCC(CCCCCn1c(C)nc(-c2ccccc2)c1-c1ccccc1)NC(=O)Oc1ccccc1F` (centres undefined), in assay [1], the IC50 turned out to be 30 nM.
On the same count and under the same terms, under `Cc1nc(-c2ccccc2)c(-c2ccccc2)n1CCCCCC(C)NC(=O)Oc1ccccc1F` (centres undefined) stands 4.2 nM; under `CCOC(=O)CC(C)CCCCCn1c(C)nc(-c2ccccc2)c1-c1ccccc1` (centres undefined), 130 nM; under `CCCN(CCCCCCn1c(C)nc(-c2ccccc2)c1-c1ccccc1)C(=O)Oc1ccccc1F`, more than 100000 nM.
Molecule `CCOC(=O)CCCCCn1c(CC)nc(-c2ccccc2)c1-c1ccccc1` yielded an IC50 in assay [1] of 32 nM. This counts as double-digit nanomolar.
In assay [1], `COC(=O)COc1ccc(-n2cnc(-c3ccccc3)c2-c2ccccc2)cc1` displayed an IC50 of 670 nM.
Still for that read-out and setting: under `Cc1nc(-c2ccccc2)c(-c2ccccc2)n1CCCCCC(NC(=O)Oc1ccccc1F)c1ccccc1` (centres undefined) stands 110 nM; under `CCOC(=O)CC(CC)CCCCCn1c(C)nc(-c2ccccc2)c1-c1ccccc1` (centres undefined), 9900 nM; under `Cc1nc(-c2ccccc2)c(-c2ccccc2)n1CCCCCCC(=O)N(C)C`, 970 nM.
The same measure, in the same setting: under `Cc1nc(-c2ccccc2)c(-c2ccccc2)n1CCCCCCNC(=O)Oc1ccccc1` stands 5.3 nM; under `CNC(=O)NCCCCCCn1c(C)nc(-c2ccccc2)c1-c1ccccc1`, more than 10000 nM; under `Cc1nc(-c2ccccc2)c(-c2ccccc2)n1CCCCCC(NC(=O)Oc1ccccc1F)C(C)C` (centres undefined), 250 nM.
Take `COC(=O)COc1cccc(-n2cnc(-c3ccccc3)c2-c2ccccc2)c1`: the IC50 in assay [1] came out at 6500 nM.
As for `CCc1nc(-c2ccccc2)c(-c2ccccc2)n1CCCCCCCC(=O)OC`, the IC50 in assay [1] amounted to 31 nM.
Turning to `CCOC(=O)CCCOc1cccc(-n2cnc(-c3ccccc3)c2-c2ccccc2)c1`, half-maximal inhibition in assay [1] (IC50) was put at 91 nM.
The same measure, in the same setting: as for `CCN(CCCCCCn1c(C)nc(-c2ccccc2)c1-c1ccccc1)C(=O)Oc1ccccc1F`, the figure is more than 100000 nM; as for `CCOC(=O)CCCOc1ccc(-n2cnc(-c3ccccc3)c2-c2ccccc2)cc1`, 64 nM; as for `Cc1nc(-c2ccccc2)c(-c2ccccc2)n1CCCCCCNC(=O)Nc1ccccc1`, 10000 nM.
With `CNC(=O)CCCCCCn1c(C)nc(-c2ccccc2)c1-c1ccccc1`, the midpoint of inhibition in assay [1], the IC50, lay at 1700 nM.
For `CCOC(=O)CCCCCCn1c(CC)nc(-c2ccccc2)c1-c1ccccc1`, 11 nM corresponded to half-maximal inhibition in assay [1] (IC50).
Same read-out and setting: as for `CCOC(=O)CC(CCCCCn1c(C)nc(-c2ccccc2)c1-c1ccccc1)C(C)C` (centres undefined), the figure is more than 100000 nM; as for `Cc1nc(-c2ccc(F)cc2)c(-c2ccc(F)cc2)n1CCCCCCNC(=O)Oc1c(F)cccc1F`, 24 nM; as for `Cc1nc(-c2ccc(F)cc2)c(-c2ccc(F)cc2)n1CCCCCCNC(=O)Oc1ccccc1F`, 10 nM.
On the same count and under the same terms, under `CCOC(=O)CCCCCCn1c(C)nc(-c2ccc(F)cc2)c1-c1ccc(F)cc1` stands 64 nM; under `CCOC(=O)CCCCOc1ccc(-n2cnc(-c3ccccc3)c2-c2ccccc2)cc1`, more than 10000 nM.

Broadly, the IC50 is the concentration that gives 50% inhibition. A lower IC50 goes with greater potency in that assay. The Ki is the dissociation constant of the complex between target and ligand, obtained from inhibition or displacement.
